PKA kinase inh – PKA (human) kinase inhibition. PKA Kemptide phosphorylation, Kinase-Glo ATP luminescence. inhibition, % at 6 µM. 65,000 compounds, 0.1% hits. AID 524;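 active = inhibition above the screen-wide mean inhibition plus 3 SD, cut at about 21% in these data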
MT1-MMP txn act – MT1-MMP promoter transcription activation. HT1080 MT1-MMP promoter luciferase reporter, luminescence, overnight; active compounds read high. activation factor at 10 µM. 86,000 compounds, 0.16% hits. AID 750;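 active = activation factor of at least 2 for MT1-MMP transcription at 10 µM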
JNK3 blocker – JNK3 (human) kinase inhibition. purified JNK3 kinase activity, HTS. 60,000 compounds, 0.61% hits. inhibition, % at 8 µM; in the data active = inhibition above about 17%;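 note: 0% = DMSO and 100% = reference inhibitor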
SF1 activator – activators of human nuclear receptor SF-1; CHO-K1 Gal4-SF-1 LBD luciferase reporter; % increase over DMSO SF-1-specific signal; 65,000 compounds, 1.9% hits; Q13285; activation, % at 10 µM;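 active = activation above the mean activation of all tested compounds plus 3 SD, cut at about 50% in these data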
Target sequence (Q13285 whole entry, looked up, the tested form may be a part): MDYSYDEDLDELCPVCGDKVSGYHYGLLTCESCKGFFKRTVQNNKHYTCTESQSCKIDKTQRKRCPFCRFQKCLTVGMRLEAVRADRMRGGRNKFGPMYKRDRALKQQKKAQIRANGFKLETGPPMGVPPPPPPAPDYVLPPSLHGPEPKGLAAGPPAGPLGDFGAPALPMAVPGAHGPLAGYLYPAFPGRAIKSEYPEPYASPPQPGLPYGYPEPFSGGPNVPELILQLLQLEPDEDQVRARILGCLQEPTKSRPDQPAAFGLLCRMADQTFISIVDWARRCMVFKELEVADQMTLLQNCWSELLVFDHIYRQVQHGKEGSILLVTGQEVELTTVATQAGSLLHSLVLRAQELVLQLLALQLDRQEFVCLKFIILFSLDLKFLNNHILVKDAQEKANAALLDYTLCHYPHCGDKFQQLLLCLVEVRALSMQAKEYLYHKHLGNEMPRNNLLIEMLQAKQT
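Test system: CHO-K1 cells with Gal4–hSF-1 LBD chimera plus Gal4-driven luciferase; Input: 4,000 cells/well; Compound: 10 µM only; Times: 20 h compound treatment, 37 °C; Measured by: steady-glow luciferase luminescence, read after 15 min reagent incubation; Measure: percent activation versus DMSO; Control set: DMSO and mock-transfected background; Replicates: one test per compound.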
ROCK2 blocker – blocks human Rho kinase 2 activity | 60,000 compounds, 0.35% hits | purified ROCK2, Kinase-Glo ATP depletion luminescence | inhibition, % at 6 µM | O75116;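 active = inhibition above the screen-wide mean inhibition plus 3 SD, cut at about 18% in these data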;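 note: plate controls were DMSO wells for no effect and Y-27632 control wells after no-enzyme background subtraction for full effect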
RORa activator – activators of human nuclear receptor RORA; 65,000 compounds, 1.5% hits; CHO-K1 Gal4-RORA LBD luciferase reporter, luminescence; percent increase over mock-subtracted basal signal; AID 560; P35398; activation, % at 10 µM;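 active = activation above the mean of all tested compounds plus 3 SD, cut at about 49% in these data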;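 note: 0% = DMSO-treated RORA cells and 100% = added signal equal to DMSO minus mock-transfected cells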
The depositor's hits bear a star; . = no result given. Shown are actives, neighbours in structure and some others; about 2.5% of the full set was active somewhere.

SMILES	PKA kinase inh	MT1-MMP txn act	JNK3 blocker	SF1 activator	ROCK2 blocker	RORa activator
COc1ccc(-c2nnc(SCC(=O)c3cccs3)o2)cc1	10.6	1.7	.	41.9	.	49.8*
Cc1cc(C(=O)OCC(=O)NCCCN2CCCC2=O)c2ccccc2n1	.	1.1	.	.	.	.
c1ccc(OCCn2cnc3ccccc32)cc1	8.0	1.1	1.9	-3.0	6.8	-5.1
O=C(O)CCC(=O)N1CCc2cc(S(=O)(=O)N3CC=C(c4ccccc4)CC3)ccc21	-17.2	1.1	-4.9	-4.8	2.4	-10.8
c1ccc2nc3c(nc2c1)[nH]c1ccccc13	-4.2	1.2	55.3*	81.2*	3.3	50.5*
O=C1CCc2cc(S(=O)(=O)NCCC(=O)N3CCN(c4cccc(Cl)c4)CC3)ccc2N1	6.7	1	-5.0	-2.0	0.8	-5.3
c1ccc2cc(OCc3nc4ccccc4[nH]3)ccc2c1	.	1.9	.	.	.	.
CCN(CC)C(=O)Nc1cnc2ccccc2c1	2.6	1.3	4.7	12.8	4.0	40.9
CC1=C(C(=O)OCc2ccccc2)C(c2ccccc2OC(=O)c2cccs2)NC(=O)N1CCCC(=O)O (stereo not given)	.	1.2	.	.	.	.
CCCCc1ccc(NC(=O)C2CCCO2)cc1 (stereo not given)	4.7	1.5	-3.2	32.9	3.3	75.8*
Cc1c(C(=O)NCc2ccco2)sc2nc(-c3ccccc3)cn12	2.3	1.1	2.0	52.0*	2.7	87.3*
O=C1c2ccccc2C(=O)N1CCN1CCc2ccccc21	6.9	1.6	1.7	52.5*	-1.0	37.0
N/C(=N\OC(=O)c1ccco1)c1ccccc1	.	2*	.	.	.	.
COC(=O)C1(Cc2ccccc2)C=C2C(=C(c3ccccc3)C(=O)C2C)CN1 (stereo not given)	.	1	.	.	.	.
COC(=O)C1(Cc2ccccc2)C2c3cc(C(=O)N4CCCC4)n(Cc4ccc(OC(F)(F)F)cc4)c3CC2CN1C(=O)c1ccccc1 (stereo not given)	.	1.2	.	.	.	.
CCC(=O)N/C(N)=N/c1nc(C)c2cc(OC)ccc2n1	10.4	1.3	-1.1	43.8	6.5	68.6*
c1ccc(OCCOc2ncnc3ccccc23)cc1	5.2	1.5	15.2	50.2*	4.3	38.0
Cc1ccc(S(=O)(=O)NCCSc2nnnn2-c2ccc(C(N)=O)cc2)cc1	54.3*	.	1.0	-5.1	13.2	-21.3
CCC(C)c1ccc2oc(-c3ccc(NC(=O)c4ncn[nH]4)cc3)nc2c1 (stereo not given)	3.4	1.2	-1.8	7.5	1.8	-8.9
c1ccc(-n2ncc3c(NCc4cccnc4)ncnc32)cc1	-1.0	1.5	-4.8	40.9	4.7	51.5*
O=C(NCc1ccccc1)c1noc2c1CCCCC2	2.0	1.8	11.0	52.5*	3.0	30.1
Cc1ccc(SCCC(=O)N2CCOCC2)cc1	8.8	1.4	1.9	46.9	6.4	51.3*
O=C(NC1(C(F)(F)F)NC(=O)N(C2CCCCC2)C1=O)c1cccs1 (stereo not given)	3.4	1.3	-0.7	-10.2	4.0	-13.1
CC(C)c1ccc2oc(-c3ccc(NC(=O)c4ncn[nH]4)cc3)nc2c1	2.3	1	7.4	65.9*	2.1	33.4
COc1ccc(NC(=O)c2cccc(Cn3cc(Br)cn3)c2)cn1	-8.1	0.9	8.0	28.3	-2.4	-2.2
SMILES	PKA kinase inh	MT1-MMP txn act	JNK3 blocker	SF1 activator	ROCK2 blocker	RORa activator
COC(=O)N1CC=CC1(C)C(=O)NCC1CC1 (stereo not given)	.	1.1	.	.	.	.
COC(=O)c1ccc(C(NC(=O)OCc2ccccc2)/C(=C/[C@@H](C)C(=O)NCc2ccccc2)C(F)(F)F)cc1 (stereo not given in full)	.	1.1	.	.	.	.
Cc1ccc(N=Cc2nc(-c3ccco3)oc2O)cc1	8.8	1.5	5.5	104.0*	3.8	46.8
Brc1ccc(-c2nc3ccccc3s2)s1	1.9	1.5	5.2	54.3*	-1.2	48.4
CC(=O)Nc1ccc2oc(-c3cc(F)c(F)cc3Cl)nc2c1	5.1	.	-11.5	52.9*	4.3	52.3*
Cc1ccc(-c2noc(-c3ccccc3Br)n2)cc1	-0.2	0.8	-7.0	18.8	0.0	36.7
CCOC(=O)C1CCN(C(=O)Nc2ccc(OC)c(OC)c2)CC1	0.9	1	-1.4	-3.0	-5.7	-7.4
CCOC(=O)c1snc(C(=O)NC2CCCCC2)c1N	2.2	1.5	-1.5	105.9*	4.8	56.8*
O=C(Nc1cccc(C(=O)N2CCOCC2)c1)c1cccnc1	6.2	0.9	4.9	8.2	2.6	19.4
CCCCOc1ccc(C2CC(=O)NC2=O)cc1 (stereo not given)	-0.1	1.2	-1.5	9.4	-1.2	7.1
N#CCCn1cc(/C=N/O)c(-c2ccc(-c3ccccc3)cc2)n1	6.9	1	-5.2	56.7*	2.3	34.5
COc1ccc2nc3c(cc2c1)Cc1ccccc1-3	.	1	.	.	.	.
COC(=O)C(C)Sc1nnc2n(-c3cccc(C)c3)c(=O)c3c4c(sc3n12)CCCC4 (stereo not given)	8.7	1.1	-2.5	3.1	3.7	10.9
Cc1cccc(Nc2nc(NCc3ccco3)nc(N3CCOCC3)n2)c1	10.4	1	2.0	-10.6	2.9	-15.2
Cc1cc(N2CCCCC2)n2ncc(-c3ccc(Cl)cc3)c2n1	8.3	1.9	-1.6	62.3*	6.4	86.8*
CCOc1ccc(OCC)c(NC(=O)CSc2nc3c(c(=O)n(C)c(=O)n3C)n2C(C)C)c1	5.7	1.1	4.7	100.9*	7.8	16.9
O=C(CCN1C(=O)c2ccccc2C1=O)Nc1ccc(-c2nc3ccccc3o2)cc1	10.9	0.8	5.0	52.7*	0.0	50.1*
Cc1cc(C)n2nc3nc(N4CCCCC4)nc(-c4ccco4)c3c2n1	7.9	1.2	4.0	-4.2	3.6	15.4
CC(=O)c1c(C)[nH]c(C(=O)OCn2nnc3ccccc3c2=O)c1C	5.2	1.1	18.4*	3.4	5.3	-14.7
Cc1cccc(-n2ncc3c(Nc4ccc(F)cc4)ncnc32)c1	0.6	1	12.2	74.4*	0.2	64.0*
CC1=NC(=O)C(N=Nc2cccc(O)c2)N1c1ccccc1 (stereo not given)	.	2*	.	.	.	.
Cc1ccc(N(CC(=O)NC2CCCC2)C(=O)c2c(C)noc2C)cc1C	.	1	.	.	.	.
CCC/C=C(\CCC)C(NS(=O)(=O)c1cccs1)c1ccc(C(=O)OC)cc1 (stereo not given)	.	1.2	.	.	.	.
Cc1cc(C(=O)CSc2nc3ccccc3[nH]2)c(C)n1C	-6.1	1	5.2	61.0*	-0.7	59.3*
COC(=O)[C@@H]1C[C@@]2(O)[C@H](O)[C@H](O)[C@H](O)C[C@H]2N1Cc1c(F)cccc1Cl	.	1	.	.	.	.
SMILES	PKA kinase inh	MT1-MMP txn act	JNK3 blocker	SF1 activator	ROCK2 blocker	RORa activator
O=C(NCCN1CCOCC1)c1cc2cc(Cl)cc(Cl)c2oc1=O	.	1.1	.	.	.	.
Cc1ccc2nc(NC(=O)c3ccc(Cn4cc(Cl)cn4)o3)sc2c1	0.5	1.1	3.6	12.7	3.7	55.4*
CCCC1(C(=O)OC)C=C2C(=C(C(C)C)C(=O)C2C)CN1 (stereo not given)	.	1.1	.	.	.	.
COC(=O)[C@@]1(Cc2ccc(F)cc2)[C@H]2c3cc(C(=O)N4CCCC4)n(CCc4c[nH]c5ccccc45)c3C[C@H]2CN1C(=O)c1ccccc1	.	1.1	.	.	.	.
COc1cccc(NC(=O)c2ccco2)c1	-2.4	1.5	2.6	26.6	-1.6	54.2*
O=C(Nc1cccc(OC(=O)c2ccco2)c1)c1ccco1	11.9	1.3	3.5	7.4	8.6	10.0
Cn1ncc2c(Nc3ccc(-c4ccccc4)cc3)ncnc21	-2.4	1.6	-5.3	60.4*	-3.6	42.6

Screening data: PubChem BioAssay, several laboratories
